≈ marks a conversion by molar mass, not a printed value. Calls of active or inactive are those of the source. No cut-off for these calls is given here.
Assays:
A-431 = experiment: Cytotoxicity against human A431 cells after 48 hrs by MTT assay; type: functional, cell-based; conditions: A-431, 48 h
Method in brief: (§1)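 MTT assay. Medium with 10% FBS and 2 mM L-glutamine was DMEM for A431 and Colo-205, RPMI for A549, and MEM for MCF-7. Cultures were preincubated 24 h at 37 °C, 5% CO2. 1 × 10⁴ cells (trypan blue count) were exposed to 200, 100, 50, 25 and 10 concentration levels for 48 h at 37 °C. MTT was added for 4 h, formazan dissolved in DMSO, and A570 read. IC50 was curve-fitted from viability versus untreated cells, three experiments.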

HT-29 = experiment: Cytotoxicity against human HT-29 cells after 48 hrs by MTT assay; type: functional, cell-based; conditions: HT-29, 48 h
A549 = experiment: Cytotoxicity against human A549 cells after 48 hrs by MTT assay; type: functional, cell-based; conditions: A549, 48 h; method in brief: as §1
COLO 205 = experiment: Cytotoxicity against human COLO205 cells after 48 hrs by MTT assay; type: functional, cell-based; conditions: COLO 205, 48 h; method in brief: as §1
MCF7 [1] = experiment: Cytotoxicity against human MCF7 cells after 48 hrs by MTT assay; type: functional, cell-based; conditions: MCF7, 48 h; method in brief: as §1
Escherichia coli [2] = experiment: Antibacterial activity against Escherichia coli assessed as zone of inhibition at 100 ug/ml by agar plate method; type: functional; conditions: read-out: IZ
Method in brief: (§2)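 Well diffusion on Mueller-Hinton agar. Inoculum from 3–5 colonies was grown in nutrient broth and adjusted to 0.5 McFarland (about 1 × 10⁸ CFU/mL), then swabbed over the plate. Compounds were dissolved in DMSO and added to duplicate 6 mm wells. Plates were incubated 18 h at 37 °C, and inhibition zone diameter was read to the nearest mm. Ciprofloxacin was the positive control and DMSO the negative control.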

[3] = system: Staphylococcus epidermidis; experiment: Antibacterial activity against Staphylococcus epidermidis assessed as zone of inhibition at 50 ug/ml by agar plate method; type: functional, organism-based; method in brief: as §2
Staphylococcus aureus = experiment: Antibacterial activity against Staphylococcus aureus assessed as zone of inhibition at 100 ug/ml by agar plate method; type: functional; conditions: read-out: IZ; method in brief: as §2
[4] = system: Staphylococcus epidermidis; experiment: Antibacterial activity against Staphylococcus epidermidis assessed as zone of inhibition at 100 ug/ml by agar plate method; type: functional; conditions: read-out: IZ; method in brief: as §2
Klebsiella pneumoniae [5] = experiment: Antibacterial activity against Klebsiella pneumoniae assessed as zone of inhibition at 50 ug/ml by agar plate method; type: functional, organism-based; method in brief: as §2
Pseudomonas aeruginosa = experiment: Antibacterial activity against Pseudomonas aeruginosa assessed as zone of inhibition at 100 ug/ml by agar plate method; type: functional; conditions: read-out: IZ; method in brief: as §2
Klebsiella pneumoniae [6] = experiment: Antibacterial activity against Klebsiella pneumoniae assessed as zone of inhibition at 100 ug/ml by agar plate method; type: functional; conditions: read-out: IZ; method in brief: as §2
Escherichia coli [7] = experiment: Antibacterial activity against Escherichia coli assessed as zone of inhibition at 50 ug/ml by agar plate method; type: functional, organism-based; method in brief: as §2
Bacillus subtilis [8] = experiment: Antibacterial activity against Bacillus subtilis assessed as zone of inhibition at 50 ug/ml by agar plate method; type: functional, organism-based; method in brief: as §2
Bacillus subtilis [9] = experiment: Antibacterial activity against Bacillus subtilis assessed as zone of inhibition at 100 ug/ml by agar plate method; type: functional; conditions: read-out: IZ; method in brief: as §2
Nucleic Acid = experiment: Binding affinity to calf thymus DNA assessed as change in melting temperature at compound to DNA ratio of 1:5 after 18 hrs at pH 7; type: nucleic-acid assay; conditions: Bos taurus
Method in brief: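 Thermal melting of calf thymus DNA in 10 mM sodium phosphate with 1 mM Na2EDTA, pH 7.00. Compound was added from DMSO stock at a fixed 1:5 compound:DNA molar ratio. The mix was incubated 18 h at 37 °C, then A260 was monitored while heating at 1 °C/min over 40–90 °C. ΔTm is relative to DNA alone.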

MCF7 [10] = experiment: Ratio IC50 for monastrol to compound for human MCF7 cells; type: functional

SMILES	IC50 (A-431) [µg/mL]	IC50 (HT-29) [µg/mL]	IC50 (A549) [µg/mL]	IC50 (COLO 205) [µg/mL]	IC50 (MCF7 [1]) [µg/mL]	zone of inhibition at 100 µg/mL (Escherichia coli [2]) [mm]	Activity [3]	zone of inhibition at 100 µg/mL (Staphylococcus aureus) [mm]	zone of inhibition at 100 µg/mL [4] [mm]	Activity (Klebsiella pneumoniae [5])	zone of inhibition at 100 µg/mL (Pseudomonas aeruginosa) [mm]	zone of inhibition at 100 µg/mL (Klebsiella pneumoniae [6]) [mm]	Activity (Escherichia coli [7])	Activity (Bacillus subtilis [8])	zone of inhibition at 100 µg/mL (Bacillus subtilis [9]) [mm]	ΔTm (Nucleic Acid) [°C]	Ratio IC50 (MCF7 [10])
CCOC(=O)C1=C(C)NC(=S)NC1c1cccc(OCCCCOc2cccc(C3NC(=S)NC(C)=C3C(=O)OCC)c2)c1 (stereo not drawn)	> 200	> 200	> 200	> 200	186 (≈ 291 µM)												
COC(=O)[C@@H]1CCCN1C(=O)C1=C(C)NC(=S)NC1c1ccc(OCCCOc2ccc(C3NC(=S)NC(C)=C3C(=O)N3CCC[C@H]3C(=O)OC)cc2OC)c(OC)c1 (stereo partly drawn)	165 (≈ 194 µM)	> 200	180 (≈ 212 µM)	92 (≈ 108 µM)	140 (≈ 165 µM)												
O=C(O)c1cn(C2CC2)c2cc(N3CCNCC3)c(F)cc2c1=O [CIPROFLOXACIN]						35	inactive	25	35	inactive	38	12	inactive	inactive	33		
CCOC(=O)C1=C(C)NC(=S)NC1c1cccc(OC/C=C/COc2cccc(C3NC(=S)NC(C)=C3C(=O)OCC)c2)c1 (stereo not drawn)	185 (≈ 291 µM)	> 200	> 200	> 200	175 (≈ 275 µM)	10	inactive	8	18	inactive	15	8	inactive	inactive	12	2.5	
COC(=O)[C@@H]1CCCN1C(=O)C1=C(C)NC(=S)NC1c1cccc(OCCCOc2cccc(C3NC(=S)NC(C)=C3C(=O)N3CCC[C@H]3C(=O)OC)c2)c1 (stereo partly drawn)	190 (≈ 240 µM)	> 200	175 (≈ 221 µM)	> 200	175 (≈ 221 µM)												
CCOC(=O)C1=C(C)NC(=S)NC1c1cccc(OC/C=C\COc2cccc(C3NC(=S)NC(C)=C3C(=O)OCC)c2)c1 (stereo not drawn)	190 (≈ 298 µM)	> 200	154 (≈ 242 µM)	64 (≈ 101 µM)	49 (≈ 76.9 µM)	8	inactive	15	12	inactive	18	8	inactive	inactive	10		
CCOC(=O)C1=C(C)NC(=S)NC1c1cccc(OCCCOc2cccc(C3NC(=S)NC(C)=C3C(=O)OCC)c2)c1 (stereo not drawn)	76 (≈ 122 µM)	> 200	120 (≈ 192 µM)	144 (≈ 230 µM)	16 (≈ 25.6 µM)	20	inactive	10	15	inactive	12	5	inactive	inactive	8	0.1	3
CCOC(=O)C1=C(C)NC(=S)NC1c1ccc(OCCCOc2ccc(C3NC(=S)NC(C)=C3C(=O)OCC)cc2OC)c(OC)c1 (stereo not drawn)	66 (≈ 96.4 µM)	> 200	116 (≈ 169 µM)	49 (≈ 71.5 µM)	22 (≈ 32.1 µM)												2
COC(=O)[C@@H]1CCCN1C(=O)C1=C(C)NC(=S)NC1c1ccc(OCCCCCOc2ccc(C3NC(=S)NC(C)=C3C(=O)N3CCC[C@H]3C(=O)OC)cc2OC)c(OC)c1 (stereo partly drawn)	125 (≈ 142 µM)	> 200	150 (≈ 171 µM)	142 (≈ 162 µM)	55 (≈ 62.6 µM)												
COC(=O)[C@@H]1CCCN1C(=O)C1=C(C)NC(=S)NC1c1ccc(OC/C=C/COc2ccc(C3NC(=S)NC(C)=C3C(=O)N3CCC[C@H]3C(=O)OC)cc2OC)c(OC)c1 (stereo partly drawn)	34 (≈ 39.4 µM)	> 200	158 (≈ 183 µM)	69 (≈ 80 µM)	60 (≈ 69.5 µM)											2.8	
COC(=O)[C@@H]1CCCN1C(=O)C1=C(C)NC(=S)NC1c1ccc(OC/C=C\COc2ccc(C3NC(=S)NC(C)=C3C(=O)N3CCC[C@H]3C(=O)OC)cc2OC)c(OC)c1 (stereo partly drawn)	183 (≈ 212 µM)	> 200	> 200	> 200	175 (≈ 203 µM)											4.1	
COC(=O)[C@@H]1CCCN1C(=O)C1=C(C)NC(=S)NC1c1cccc(OCCCCCOc2cccc(C3NC(=S)NC(C)=C3C(=O)N3CCC[C@H]3C(=O)OC)c2)c1 (stereo partly drawn)	159 (≈ 194 µM)	> 200	184 (≈ 225 µM)	71 (≈ 86.7 µM)	34 (≈ 41.5 µM)												
CCOC(=O)C1=C(C)NC(=S)NC1c1ccc(OC/C=C/COc2ccc(C3NC(=S)NC(C)=C3C(=O)OCC)cc2OC)c(OC)c1 (stereo not drawn)	185 (≈ 265 µM)	> 200	165 (≈ 237 µM)	90 (≈ 129 µM)	35 (≈ 50.2 µM)											3.2	
COC(=O)[C@@H]1CCCN1C(=O)C1=C(C)NC(=S)NC1c1cccc(OCCCCOc2cccc(C3NC(=S)NC(C)=C3C(=O)N3CCC[C@H]3C(=O)OC)c2)c1 (stereo partly drawn)	148 (≈ 184 µM)	> 200	> 200	154 (≈ 191 µM)	128 (≈ 159 µM)												
COC(=O)[C@@H]1CCCN1C(=O)C1=C(C)NC(=S)NC1c1cccc(OC/C=C\COc2cccc(C3NC(=S)NC(C)=C3C(=O)N3CCC[C@H]3C(=O)OC)c2)c1 (stereo partly drawn)	183 (≈ 228 µM)	> 200	> 200	180 (≈ 224 µM)	156 (≈ 194 µM)	12	inactive	15	17	inactive	12	3	inactive	inactive	12	3.1	
CCOC(=O)C1=C(C)NC(=S)NC1c1cccc(OCCCCCOc2cccc(C3NC(=S)NC(C)=C3C(=O)OCC)c2)c1 (stereo not drawn)	74 (≈ 113 µM)	> 200	> 200	190 (≈ 291 µM)	178 (≈ 273 µM)												
COC(=O)[C@@H]1CCCN1C(=O)C1=C(C)NC(=S)NC1c1ccc(OCCCCOc2ccc(C3NC(=S)NC(C)=C3C(=O)N3CCC[C@H]3C(=O)OC)cc2OC)c(OC)c1 (stereo partly drawn)	190 (≈ 220 µM)	> 200	> 200	154 (≈ 178 µM)	169 (≈ 195 µM)												
COC(=O)[C@@H]1CCCN1C(=O)C1=C(C)NC(=S)NC1c1cccc(OC/C=C/COc2cccc(C3NC(=S)NC(C)=C3C(=O)N3CCC[C@H]3C(=O)OC)c2)c1 (stereo partly drawn)	96 (≈ 120 µM)	> 200	148 (≈ 184 µM)	127 (≈ 158 µM)	54 (≈ 67.2 µM)											2.5	
CCOC(=O)C1=C(C)NC(=S)NC1c1ccc(OCCCCOc2ccc(C3NC(=S)NC(C)=C3C(=O)OCC)cc2OC)c(OC)c1 (stereo not drawn)	185 (≈ 265 µM)	> 200	> 200	> 200	178 (≈ 255 µM)	10	inactive	9	12	inactive	13	5	inactive	inactive	15		
CCOC(=O)C1=C(C)NC(=S)NC1c1ccc(OC/C=C\COc2ccc(C3NC(=S)NC(C)=C3C(=O)OCC)cc2OC)c(OC)c1 (stereo not drawn)	170 (≈ 244 µM)	> 200	> 200	120 (≈ 172 µM)	84 (≈ 121 µM)	12	inactive	12	18	inactive	15		inactive	inactive	13		
